This series concerns MS2 coat protein. In words: apparent Kd, MS2 coat protein; higher = weaker binding; RNA-MaP array; FMN 200 µM where present. In outline: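 Stalled E. coli RNA polymerase transcribed each design on Illumina sequencing-chip clusters. The clusters were titrated with SNAP-549-labelled MS2 coat protein, starting at 0.7 or 1.5 nM and doubling up to 3 µM, first without ligand and then with constant ligand, in 100 mM Tris-HCl pH 7.5, 80 mM KCl, 4 mM MgCl2, BSA, DTT, yeast tRNA and Tween-20. Green signal was normalised to red-channel RNA signal and to the control-cluster median Fmax. The apparent Kd is the median of filtered binding-curve fits made for each cluster.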

The mark [1] stands for this setting: designed as: OFF switch for flavin mononucleotide, no ligand.
The mark [2] stands for this setting: ligand present: flavin mononucleotide, designed as: OFF switch for flavin mononucleotide.
Setting [3] is: designed as: ON switch for flavin mononucleotide, no ligand.
[4] abbreviates: ligand present: flavin mononucleotide, designed as: ON switch for flavin mononucleotide.

For orientation: apparent Kd means the concentration giving half-maximal binding under the conditions of the assay. “CAGUACUGAGGAUAUACAUGAGGAUCACCCAUGUGUUCCAGCUAGGAAACUGGCAAAAGUAGAAGGCAGUACUG”: the “apparent Kd” value by setting is: under setting [1], 22.8 nM; under setting [2], 320 nM.

On to “CUUUAAGUCGAGAAGGACAUGAGGAUCACCCAUGUAGGAUAUCGAUUAGCUUGCAUCCCGAGCCGCAUCGGUGUGACUGGUGGG”, for which the “apparent Kd” value runs as follows: under setting [3], 36.5 nM; under setting [4], 7.83 nM.

For the sequence “AUGCUUCACACAGGAUAUACAUGAGGAUCACCCAUGUGUCCUCCGUAGCUGACACCAGCUACGCUGUAGAAGGGUGUGAAGCAU”, the “apparent Kd” value runs as follows: under setting [1], 261 nM; under setting [2], 201 nM.

As to “GAGGUACAUGAGGAUCACCCAUGUGAGGAUAUAGUGGAAGAUUGAGAGAGGUGGAGGACUAGAAGGCACAGUGG”, the “apparent Kd” value is, setting by setting: under setting [1], 67.3 nM; under setting [2], 66.2 nM.

“CUCAUGUUAGGAUAUGCGCCCAGCCUAGUGGCCGGGCUCUAGCAGAAGGAACAUGAGGAUCACCCAUGUUUGCA”: the “apparent Kd” value runs as follows: under setting [1], 62.5 nM; under setting [2], 18.6 nM.

On to “GUGUAGACAGGAUAUGCUUUGAGCAUAUGAGAGUAUGCUCGACAUGAGGAUCACCCAUGUAGAAGGGUCUACAC”, for which the “apparent Kd” value is, setting by setting: under setting [1], 12.1 nM; under setting [2], 12.9 nM.

As for “AAGUCGAGCGUGAGGAUAUCGACCGGACGACCCAUCGAGAAGGCACAUGAGGAUCACCCAUGUGAUUCAGCUCA”, the “apparent Kd” value by setting is: under setting [1], 16.9 nM; under setting [2], 25.9 nM.

Turning to “GCUGGUCGAGGAUAUACGUGACGUGCUUCGGCACGAGGUCUACAUGAGGAUCACCCAUGUAGAAGGCGACCAGC”, the “apparent Kd” value is 14.5 nM under setting [1] and 52.7 nM under setting [2].

Take “AAUAUGAGCUGGUAUAAACCCGAAACAUGAGGAUCACCCAUGUAGGAUAUCAGCACGAUAAGUGCUGAGAAGGACAUCCAGCUC”: the “apparent Kd” value under setting [1] was determined as 14.5 nM and the “apparent Kd” value under setting [2] was 14.5 nM.

As to “UAGGACUACGUAGGAUAUGUAGUAUAUUACUACAUGAGGAUCACCCAUGUAAGCAUGUUAUUAGGACAGAAGGACGUGGUAAAU”, the “apparent Kd” value is, setting by setting: under setting [3], 43.6 nM; under setting [4], 13.7 nM.

Take “GGGUACAUCGUAGGAUAUCAUGUAAAUACAUGAGGAUCACCCAUGUCGAUGGAGACAUCGGAGAUUGAGAAGGCCGAUGUACCG”: the “apparent Kd” value amounted to 206 nM under setting [3] and 17.9 nM under setting [4].

With “AGAUCACAUGAGGAUCACCCAUGUGAGGAUAUGAUACUAUGUACUUCGGUACAUAGUAUCAGAAGGCGCGUGAA”, the “apparent Kd” value is, setting by setting: under setting [1], 29.8 nM; under setting [2], 42.2 nM.

As for “AGACAUGUCCGAGGAUAUCUGGAAACAUUUUCAAGAGAAGGCGGACAUGAGGAUCACCCAUGUCUCUCCUCAUCAAAUCCAAGU”, the “apparent Kd” value was 7.98 nM under setting [1] and 44.6 nM under setting [2].

Regarding “GGAAUAUUUACAGGAUAUCAUUUGUAAAUUCGAUGAGAAGGGUAGAUGUCUUACACGACUUGUUACAUGAGGAUCACCCAUGUU”, the “apparent Kd” value by setting is: under setting [3], 43.3 nM; under setting [4], 33.3 nM.

“UUCCUCGUUGUGAGGAUAUCGUCCGUGUUUUGUUACGAGAAGGCACAUGAGGAUCACCCAUGUUUUUUGUUUUU”: the “apparent Kd” value came out at 39.2 nM under setting [1] and 77.7 nM under setting [2].

Turning to “CUUGGCUAGGAGAAGGGCUAGAGUGUGAUAUAUUUGCCCGCGAGCACAUGAGGAUCACCCAUGUAGCAGGAUAUCCAAGCCGGU”, the “apparent Kd” value runs as follows: under setting [1], 7.4 nM; under setting [2], 17.4 nM.

With “AGCAUGUGAGGAUAUGUGAGCCUCAUCCGAAGGACGAGGGAAUAGAAGGCACAUGAGGAUCACCCAUGUGAUGA”, the “apparent Kd” value by setting is: under setting [1], 27.3 nM; under setting [2], 74.3 nM.

Consider “GAUCAGCUUGUGAGGAUAUCCGGGCAUAAAGGCUAGGAGAAGGUACAUGAGGAUCACCCAUGUAGAGUCCUGGG”, for which the “apparent Kd” value by setting is: under setting [1], 47.9 nM; under setting [2], 58.9 nM.

As to “AAGCAUUGGCUUCUCAUCUACAUGAGGAUCACCCAUGUCGGGAGAAGGAGGCGUUGACAACUAGCCUAGGAUAUCCUAACGUGC”, the “apparent Kd” value was 6.74 nM under setting [1] and 7.26 nM under setting [2].

On to “AUUUUAAAGGGAGGAUAUACAUGAGGAUCACCCAUGUAAACGUGAGGAUCACCCAUGUUAACAAUGUAGAAGGCCUAUAUCUAU”, for which the “apparent Kd” value is 41.1 nM under setting [1] and 31 nM under setting [2].

Consider “GCACUGGAUGUAGGAUAUCAGGACGAUAAGUCCUGAGAAGGACAUGAGGAUCACCCAUGUGCUCAAUAACCAGUGCAUAAUAUA”, for which the “apparent Kd” value runs as follows: under setting [1], 14.5 nM; under setting [2], 20.3 nM.

On to “ACAUGAGGAUCACCCAUGUGGAGUGAAGAAGGUGGUUACUUAUGACUCUCCCAUGUACAUAGGACUGAGGAUAUUCUAAUAAUU”, for which the “apparent Kd” value under setting [3] came out at 88.5 nM and the “apparent Kd” value under setting [4] amounted to 81.7 nM.

On to “AUAAUCACAUGAGGAUCACCCAUGUACCGAGCUAAAGCUACAUAGGAUAUGACAAGUAUAGCUUGUCAGAAGGGUGAGUCUCGC”, for which the “apparent Kd” value under setting [3] is 46.3 nM and the “apparent Kd” value under setting [4] was 67.1 nM.

For “CCGGCUGCCGUGAGGAUAUGCCCGCGCGCCCGCGGGCAGAAGGCACAUGAGGAUCACCCAUGUCCUGCGGUCCC”, the “apparent Kd” value under setting [1] is 17.4 nM and the “apparent Kd” value under setting [2] is 19.9 nM.

Consider “GGUAGAGAGCAGGAUAUCUUGGGUAAGUAUCGUAGAGAAGGGCUCACAUGAGGAUCACCCAUGUGGUCCUAGAU”, for which the “apparent Kd” value came to 12.1 nM under setting [1] and 24.8 nM under setting [2].

As for “GGUGCGUUUGUGAGGAUAUGCUGGUCCUUGGAUCAGCAGAAGGCACAUGAGGAUCACCCAUGUGGUGUCGUACC”, the “apparent Kd” value is, setting by setting: under setting [1], 447 nM; under setting [2], 47.3 nM.

For “AUAGGCCUAGGAUAUACAUGAGGAUCACCCAUGUUAAUACUUCAAUCAUGAUAAACGUGUAGAAGGAGGAAUAA”, the “apparent Kd” value under setting [1] amounted to 25.8 nM and the “apparent Kd” value under setting [2] came to 26.1 nM.

With “AGAAACUACGAGAAGGACAUAUGAUUAAGACGAAACAUGAGGAUCACCCAUGUAGGAUAUCGUAGUUUCAGGAUCGUGAGAUCA”, the “apparent Kd” value by setting is: under setting [1], 7.21 nM; under setting [2], 17.8 nM.

In the case of “AAAAAGUCAGGAUAUCGGAAAAAAAAAAAAAAAAGGAGAAACGAGAAGGGACAUGAGGAUCACCCAUGUAAAAA”, the “apparent Kd” value is 51 nM under setting [1] and 46.7 nM under setting [2].

For the sequence “AACAUGAGGAUCACCCAUGUACGCUGUAAUUACUCGCGUUGGCAGGAUAUGGGUUGGCUUCCGUCCCAGAAGGGUCAAGAUAAA”, the “apparent Kd” value is, setting by setting: under setting [3], 253 nM; under setting [4], 105 nM.

With “AAGGACUGUAAAUUAACUCAAAUACAUGAGGAUCACCCAUGUAAGGAUAUCGUCAGGAAUACUGACGAGAAGGUACAUCAGUCC”, the “apparent Kd” value worked out at 15.6 nM under setting [1] and 20.8 nM under setting [2].

For the sequence “UCCUCACAUGAGGAUCACCCAUGUCAGGAUAUCUCACAGCUAAAGAAUAAAGGCUGCAAGAGAAGGGACACAAU”, the “apparent Kd” value under setting [1] turned out to be 21.6 nM and the “apparent Kd” value under setting [2] was determined as 48.1 nM.

Regarding “UUAAUUAACAAGAAGGCAUACAUGAGGAUCACCCAUGUUGUACAUGGAUAAUGAGGAUAUUGCUAAUACAUGAGGAUCACCCAU”, the “apparent Kd” value runs as follows: under setting [1], 36.5 nM; under setting [2], 34.3 nM.

Turning to “CAAAUCUGAGGAUAUCGAUAUUUGUACAUGAGGAUCACCCAUGUCCUAUUUAUUAUAUUUCGAGAAGGCAGUGUAU”, the “apparent Kd” value turned out to be 19.5 nM under setting [1] and 17.2 nM under setting [2].

Regarding “GGAUAGGACAGAGGAUAUACGUGCUAGAGAUACUAGCAUAAUUUCCUCACAUGAGGAUCACCCAUGUAGAAGGCUGUCCUAUCG”, the “apparent Kd” value reads like this: under setting [1], 6.78 nM; under setting [2], 46.7 nM.

Consider “CGUUUUAAACAAGGAUAUCAUUUGUGUACAAGUUUUACAUGAGGAUCACCCAUGUUAAAUGGUUUUGAGAAGGUGUUUAGAACG”, for which the “apparent Kd” value was 31.1 nM under setting [3] and 25 nM under setting [4].

On to “CCGCAAAUGCAGGAUAUCGUAUCGGAUACGAUACGAGAAGGGCGUACAUGAGGAUCACCCAUGUGUCCUAGCGG”, for which the “apparent Kd” value by setting is: under setting [1], 16.4 nM; under setting [2], 23.3 nM.

In the case of “UCUUAUUGCAAGGAUAUGCUUUUUAUUUCUUUUGCAGAAGGUGCAACAUGAGGAUCACCCAUGUUUCCGGGCAU”, the “apparent Kd” value under setting [1] came to 16 nM and the “apparent Kd” value under setting [2] stood at 28 nM.

On to “ACAGUAUAUGUAGGAUAUCAUUGGCCAGGUAGGUGAGAAGGGCAUAGUACAUGAGGAUCACCCAUGUGUUGGUCCUCGCAGAAA”, for which the “apparent Kd” value under setting [1] was 392 nM and the “apparent Kd” value under setting [2] turned out to be 233 nM.

As to “ACAAUAGUAUCACAUGUAUUACAUGAGGAUCACCCAUGUAACUAGGAUAUGUUUUAAAAUUUACAACAGAAGGAGUUAUUAUGU”, the “apparent Kd” value under setting [1] stood at 8.2 nM and the “apparent Kd” value under setting [2] was 14.6 nM.

Consider “CGAGUUUUUGAGAAGGCAUAUUAUAUUUAUAGUCAUGUUAACAUGAGGAUCACCCAUGUUCUCUAUGAGGAUAUCAGUUUAUCG”, for which the “apparent Kd” value is, setting by setting: under setting [1], 7.68 nM; under setting [2], 7.87 nM.

Take “GACAGACAUGAGGAUCACCCAUGUACAAACGUACAAGGAUAUGUGUGGAAACCGUACUAUACAGAAGGUGUCUGUC”: the “apparent Kd” value was determined as 121 nM under setting [3] and 151 nM under setting [4].

Consider “AUAUGAUAGAUAGGAUAUACAGUGGAUUUAUAAGUAGAAGGAUCAAGUGGGAAUUAUACAUGAGGAUCACCCAUGUUUUUGGAU”, for which the “apparent Kd” value is 68.2 nM under setting [3] and 45.8 nM under setting [4].

In the case of “UUUUAACAUGAGGAUCACCCAUGUGAGGAUAUCGAAAUUUAUAUUAAUAUUUAUAAAUCGAGAAGGCACAUUUU”, the “apparent Kd” value under setting [1] is 135 nM and the “apparent Kd” value under setting [2] worked out at 124 nM.

For “UGAAAUCAUGUAGGAUAUGCAUGGCGAAGCUACGCAGAAGGACAUGAGGAUCACCCAUGUGCUAGCUACCGGAUACGGUGGCAA”, the “apparent Kd” value came out at 99.1 nM under setting [1] and 230 nM under setting [2].

For “UGUCGGAGCAGAGGAUAUUACAUGAGGAUCACCCAUGUAUGAACCAAUAGCUGGAAACAGCAAUGUAAGAAGGGUGCUCCGACA”, the “apparent Kd” value under setting [1] amounted to 6.09 nM and the “apparent Kd” value under setting [2] was 13.2 nM.

For the sequence “AGUGUCAUCGAGAAGGCCUUGACAUGAGGAUCACCCAUGUUAUAACAUGGGAGGAUAUCGAUGAUACAGCUACGUUUCGUAGCA”, the “apparent Kd” value under setting [3] amounted to 509 nM and the “apparent Kd” value under setting [4] came out at 46.7 nM.

Turning to “AUCCCGAUAGUAGGAUAUUUCUGCAGUUGUGGUUAGGUCGCCCUACAUGAGGAUCACCCAUGUAGAGAGAAGGACUGUGGUUAA”, the “apparent Kd” value by setting is: under setting [1], 5.52 nM; under setting [2], 6.7 nM.

The values above are taken from the EternaBench riboswitch data.
